The source of these data is ChEMBL document CHEMBL1157608, “The discovery of 4-{1-[({2,5-dimethyl-4-[4-(trifluoromethyl)benzyl]-3-thienyl}carbonyl)amino]cyclopropyl}benzoic acid (MK-2894), a potent and selective prostaglandin E2 subtype 4 receptor antagonist” (J Med Chem, 2010).

Structures are written as SMILES. Activity calls are given as the source filed them. The rule behind the calls is not given here.

Data set [1] deals with T1, Prostaglandin E2 receptor EP1 subtype (Rattus norvegicus, UniProt P70597).
T1 sequence (P70597 whole entry): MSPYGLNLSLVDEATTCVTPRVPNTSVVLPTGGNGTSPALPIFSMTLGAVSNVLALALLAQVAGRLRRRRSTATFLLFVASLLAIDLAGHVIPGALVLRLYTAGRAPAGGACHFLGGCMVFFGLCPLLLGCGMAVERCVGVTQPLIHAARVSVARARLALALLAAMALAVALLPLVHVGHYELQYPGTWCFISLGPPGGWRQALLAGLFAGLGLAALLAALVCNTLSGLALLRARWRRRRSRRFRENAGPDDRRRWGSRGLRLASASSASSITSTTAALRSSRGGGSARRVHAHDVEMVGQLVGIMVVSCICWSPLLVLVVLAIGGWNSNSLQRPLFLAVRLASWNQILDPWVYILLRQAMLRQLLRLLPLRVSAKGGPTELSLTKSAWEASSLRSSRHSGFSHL
Put plainly: Displacement of [3H]PGE2 from rat EP1 receptor expressed in HEK293-EBNA cells by scintillation counting. The class given is cell-based. The method in brief:
(§1)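 Radioligand binding on membranes from HEK 293(EBNA) clonal lines overexpressing each prostanoid receptor, using the respective 3H-prostaglandin or thromboxane ligand; EP4 binding also run with 10% human serum; Ki as means of at least three experiments (rEP2, rEP3 n = 1).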

Data set [2] is filed under the species Rattus norvegicus. Put plainly: Analgesic activity against complete Freund's adjuvant-induced Sprague-Dawley rat inflammatory pain assessed as inhibition of chronic paw swelling. Type of data set: functional. The procedure, abridged: (§2)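 Adjuvant-induced arthritis in rats: CFA injected into primary paw on day 0; oral dosing in 0.5% methocel once daily for 9 days starting day 9; secondary paw swelling measured; plasma levels taken 24 h after final dose; n = 7/group; 1-way ANOVA/Dunnett's vs vehicle.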

The nature of data set [3]: Volume of distribution at steady state in Beagle dog at 5 mg/kg, po and 1 mg/kg, iv. The note with it: in vivo, read-out: Vdss. Type of data set: ADME, organism-based, Canis lupus familiaris. The method in brief: (§3)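 Overnight-fasted animals dosed po in 0.5% methocel or iv in 60% PEG 200; plasma from serial blood samples stored at -10 °C, protein-precipitated with equal volume acetonitrile/0.1% formic acid, analysed by LC/MS/MS with internal standard against spiked blank-plasma standards; Cmax from po data, half-life from iv data.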

The nature of data set [4]: Cmax in Sprague-Dawley rat at 20 mg/kg, po. Type of data set: ADME, organism-based. The conditions noted are these: in vivo. Further details: dose 20 mg/kg, route oral. The procedure, abridged:
as §3

Data set [5] in a line: Oral bioavailability in C57BL/6 mouse at 20 mg/kg. The class given is ADME, organism-based. The conditions noted are these: in vivo. The procedure, abridged:
as §3

Data set [6] relates to Rattus norvegicus. Nature of the data set: Analgesic activity in po dosed Sprague-Dawley rat assessed as inhibition of carrageenan-induced mechanical hyperalgesia relative to control. Type of data set: functional. The procedure, abridged:
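SD rats given subplantar carrageenan; compound dosed orally as a single dose; mechanical hyperalgesia read at 3 h post carrageenan, 1 h post dose; inhibition expressed vs vehicle control; n = 10-20/group; 1-way ANOVA/Dunnett's.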

The species named for data set [7] is Rattus norvegicus. Put plainly: Analgesic activity against complete Freund's adjuvant-induced Sprague-Dawley rat inflammatory pain assessed as inhibition of chronic paw swelling at plasma concentration of 4 nM after 24 hrs. Type of data set: functional, organism-based. The method in brief:
as §2

The test system of data set [8] is Rattus norvegicus. Nature of the data set: Plasma concentration in complete Freund's adjuvant-induced Sprague-Dawley rat inflammatory pain model at 0.1 mg/kg/day, po. The class given is ADME, organism-based. Further details: route oral. The conditions noted are these: in vivo. The procedure, abridged:
as §2

Data set [9] has as its target Prostaglandin F2-alpha receptor (Homo sapiens, UniProt P43088). Put plainly: Displacement of [3H]PGF2alpha from human FP receptor expressed in HEK293-EBNA cells by scintillation counting. The class given is cell-based. The method in brief:
as §1
(In a radioligand displacement assay an active substance lowers the binding of a labelled ligand.)

Data set [10] has as its target T2, Prostaglandin D2 receptor 2 (Homo sapiens, UniProt Q9Y5Y4).
T2 sequence (Q9Y5Y4 whole entry): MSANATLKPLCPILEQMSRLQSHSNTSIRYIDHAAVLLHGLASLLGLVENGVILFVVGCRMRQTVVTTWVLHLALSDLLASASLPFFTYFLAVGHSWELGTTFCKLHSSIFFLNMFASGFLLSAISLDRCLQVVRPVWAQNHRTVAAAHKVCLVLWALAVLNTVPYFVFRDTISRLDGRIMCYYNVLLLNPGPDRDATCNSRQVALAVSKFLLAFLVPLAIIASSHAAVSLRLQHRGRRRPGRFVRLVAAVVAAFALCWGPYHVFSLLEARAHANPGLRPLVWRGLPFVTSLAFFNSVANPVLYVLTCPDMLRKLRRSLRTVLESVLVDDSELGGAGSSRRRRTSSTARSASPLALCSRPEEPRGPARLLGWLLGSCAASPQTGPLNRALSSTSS
Put plainly: Displacement of [3H]PGD2 from human DP2 receptor expressed in HEK293-EBNA cells by scintillation counting. The class given is cell-based. The procedure, abridged: as §1

Data set [11] concerns the target Prostaglandin E2 receptor EP4 subtype (Rattus norvegicus, UniProt P43114). Put plainly: Displacement of [3H]PGE2 from rat EP4 receptor expressed in HEK293-EBNA cells by scintillation counting. Type of data set: cell-based. The method in brief: as §1
Data set [12] addresses T3, Prostaglandin D2 receptor (Homo sapiens, UniProt Q13258).
T3 sequence (Q13258 whole entry): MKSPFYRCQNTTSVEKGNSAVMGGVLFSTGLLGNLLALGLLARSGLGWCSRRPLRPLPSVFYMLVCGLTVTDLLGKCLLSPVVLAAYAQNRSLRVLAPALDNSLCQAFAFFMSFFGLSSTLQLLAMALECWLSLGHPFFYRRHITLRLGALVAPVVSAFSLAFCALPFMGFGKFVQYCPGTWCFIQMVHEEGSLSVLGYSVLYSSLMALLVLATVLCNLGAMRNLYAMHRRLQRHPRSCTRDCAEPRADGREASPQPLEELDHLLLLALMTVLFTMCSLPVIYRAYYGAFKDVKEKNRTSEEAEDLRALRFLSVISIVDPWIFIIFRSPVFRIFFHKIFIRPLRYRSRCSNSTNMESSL
Nature of the data set: Displacement of [3H]PGD2 from human DP1 receptor expressed in HEK293-EBNA cells by scintillation counting. Type of data set: cell-based. The procedure, abridged:
as §1

Data set [13] in a line: Volume of distribution at steady state in C57BL/6 mouse at 20 mg/kg, po and 5 mg/kg, iv. The conditions noted are these: in vivo, read-out: Vdss. The class given is ADME, organism-based. The method in brief: as §3
Data set [14] has as its target Prostaglandin E2 receptor EP2 subtype (Rattus norvegicus, UniProt Q62928). Nature of the data set: Displacement of [3H]PGE2 from rat EP2 receptor expressed in HEK293-EBNA cells by scintillation counting. Type of data set: cell-based. The method in brief: as §1
Data set [15] can be described thus: Plasma clearance in Sprague-Dawley rat at 20 mg/kg, po and 5 mg/kg, iv. The class given is ADME, organism-based. The procedure, abridged: as §3
In a further data set the test system is Cynomolgus monkey. Nature of the data set: Volume of distribution at steady state in cynomolgus monkey at 5 mg/kg, po and 1 mg/kg, iv. The class given is ADME, organism-based, Macaca fascicularis. The conditions noted are these: in vivo. The method in brief: as §3
Data set [16] addresses T4, Prostaglandin E2 receptor EP3 subtype (Rattus norvegicus, UniProt P34980).
T4 sequence (P34980 whole entry): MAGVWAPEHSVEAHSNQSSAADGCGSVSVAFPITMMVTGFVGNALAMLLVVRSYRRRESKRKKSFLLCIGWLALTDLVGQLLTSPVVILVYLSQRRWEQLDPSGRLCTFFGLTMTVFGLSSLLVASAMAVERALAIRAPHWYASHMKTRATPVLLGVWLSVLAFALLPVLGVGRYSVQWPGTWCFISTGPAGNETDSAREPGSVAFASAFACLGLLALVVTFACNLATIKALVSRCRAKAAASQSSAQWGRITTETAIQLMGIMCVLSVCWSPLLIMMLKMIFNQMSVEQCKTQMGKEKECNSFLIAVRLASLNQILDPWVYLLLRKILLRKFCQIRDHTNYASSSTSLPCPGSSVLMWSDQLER
Put plainly: Displacement of [3H]PGE2 from rat EP3 receptor expressed in HEK293-EBNA cells by scintillation counting. Type of data set: cell-based. The procedure, abridged:
as §1

Sequence of Prostaglandin E2 receptor EP2 subtype (Q62928 whole entry): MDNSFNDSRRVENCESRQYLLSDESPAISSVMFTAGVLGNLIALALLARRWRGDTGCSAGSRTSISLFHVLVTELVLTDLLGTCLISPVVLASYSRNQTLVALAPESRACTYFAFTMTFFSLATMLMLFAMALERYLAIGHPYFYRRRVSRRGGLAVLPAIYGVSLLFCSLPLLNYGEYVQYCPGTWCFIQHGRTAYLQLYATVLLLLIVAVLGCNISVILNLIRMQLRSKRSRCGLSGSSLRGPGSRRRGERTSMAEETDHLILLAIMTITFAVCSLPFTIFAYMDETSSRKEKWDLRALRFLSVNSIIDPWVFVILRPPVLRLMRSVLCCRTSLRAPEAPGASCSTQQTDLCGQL
Sequence of Prostaglandin E2 receptor EP4 subtype (P43114 whole entry): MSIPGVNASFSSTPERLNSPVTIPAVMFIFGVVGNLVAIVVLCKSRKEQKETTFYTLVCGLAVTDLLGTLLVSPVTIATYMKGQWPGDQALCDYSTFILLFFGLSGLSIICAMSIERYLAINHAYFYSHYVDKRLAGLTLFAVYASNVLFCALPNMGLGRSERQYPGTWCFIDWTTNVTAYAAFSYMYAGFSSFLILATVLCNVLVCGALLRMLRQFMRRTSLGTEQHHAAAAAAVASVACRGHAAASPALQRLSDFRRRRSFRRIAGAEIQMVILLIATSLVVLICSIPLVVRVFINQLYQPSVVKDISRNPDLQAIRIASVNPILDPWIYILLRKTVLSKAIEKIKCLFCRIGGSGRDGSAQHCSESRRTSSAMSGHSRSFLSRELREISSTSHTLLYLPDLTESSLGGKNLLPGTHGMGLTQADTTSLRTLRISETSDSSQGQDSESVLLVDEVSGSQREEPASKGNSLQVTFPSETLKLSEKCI
Sequence of Prostaglandin F2-alpha receptor (P43088 whole entry): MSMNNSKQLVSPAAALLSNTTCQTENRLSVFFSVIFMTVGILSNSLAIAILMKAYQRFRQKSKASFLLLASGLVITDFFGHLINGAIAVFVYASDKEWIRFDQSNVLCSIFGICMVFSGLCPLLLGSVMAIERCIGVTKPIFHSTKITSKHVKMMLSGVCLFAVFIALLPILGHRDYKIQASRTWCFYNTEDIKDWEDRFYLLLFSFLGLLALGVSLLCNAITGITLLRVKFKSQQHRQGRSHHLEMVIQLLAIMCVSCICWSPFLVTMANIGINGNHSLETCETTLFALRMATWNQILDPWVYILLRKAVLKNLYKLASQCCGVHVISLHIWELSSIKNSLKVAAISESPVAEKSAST

The term Ki denotes a dissociation constant, usually derived from enzyme kinetics or from competition with a known ligand. For orientation: ED50 means the dose that gives a 50% effect, or the effect in half of the subjects. For orientation: Cmax means the peak of the concentration-time curve. Broadly, the bioavailability is the share of a dose that reaches the circulation, judged against a reference dose that is usually intravenous. As to `Cc1sc(C)c(C(=O)NC2(c3ccc(C(=O)O)cc3)CC2)c1Cc1ccc(C(F)(F)F)cc1`, the Ki in [1] was > 29 µM; in data set [9] it was > 24 µM; in [10] it was > 21 µM; in [11], 0.0007 µM; in [12], > 3.9 µM; in data set [14], 7.2 µM. In data set [16], the Ki was found to be 3.3 µM. Further, in the data set filed under Rattus norvegicus [2], the Activity result was “Dose-dependent effect”. For the same compound, the ED50 in the data set filed under Rattus norvegicus [2] worked out at 0.02 mg/kg. Also, the Vd was found to be 0.91 L/kg in data set [3] and 7.6 L/kg in data set [13]. Moreover, in data set [4], the highest level (Cmax) was 4500 nM. Besides, in data set [5], the bioavailability is 21%. In the data set on Rattus norvegicus [6], the “inhibition (INH)” value is 60%. Further, the outcome in the data set filed under Rattus norvegicus [7] was Active. Besides, in the data set with Rattus norvegicus [8], the concentration was 4 nM. In data set [15], this compound came in with a clearance of 9.2 mL/min/kg. For the same compound, in the data set with Cynomolgus monkey, the Vdss was 7.9 L/kg.
